Measurements published in ChEMBL document CHEMBL1145132, “N-hydroxy-3-phenyl-2-propenamides as novel inhibitors of human histone deacetylase with in vivo antitumor activity: discovery of (2E)-N-hydroxy-3-[4-[[(2-hydroxyethyl)[2-(1H-indol-3-yl)ethyl]amino]methyl]phenyl]-2-propenamide (NVP-LAQ824)” (J Med Chem, 2003).
Values joined by “and” are separate entries in the source; they are usually repeats but may differ in a detail not shown here. Identical values can stand only once.

Legend:
HCT-116 = assay: Inhibitory activity against HCT116 human colon cell growth; assay type: functional, cell-based
NCI-H1299 = assay: Inhibitory activity against H1299 human lung carcinoma cell growth; assay type: functional, cell-based
Histone deacetylase = assay: Inhibitory activity against histone deacetylase (HDAC) enzyme obtained from H1299 human lung carcinoma cell lysates
Mus musculus [1] = assay: Ratio of the change in tumor volume of treated animals to the change in tumor volume of control animals at a dose of 50 mg/kg; assay type: functional
In short: (§1)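 HCT116 sc xenografts (≈10⁶ cells) in female athymic nude mice, eight per group, treated from ≈100 mm³ tumors with iv lactate salt in 10% DMSO/D5W qd 5×/week for 10 or 15 doses. Tumors measured weekly; % T/C = change in treated tumor volume over change in vehicle-control tumor volume; one-tailed Student's t-test.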

Mus musculus [2] = assay: Compound was tested in vivo for efficacy in athymic mice bearing HCT116 subcutaneous tumor xenografts at a dose of 50 mg/kg and change in the body weight of the mouse was evaluated; assay type: functional; settings: route intravenous
In short: (§2)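 Female outbred athymic nu/nu mice, ≈10⁶ HCT116 cells injected sc in right axillary region under anesthesia; treatment began when tumors ≈100 mm³ (day 13 post-implant), groups of eight balanced on tumor volume. Compound given iv as lactate salt in 10% DMSO/D5W, qd 5×/week for 15 doses. Individual body weights recorded once weekly; % change from start reported.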

Mus musculus [3] = assay: Compound was tested in vivo for maximum tolerated dose (MTD) that resulted in no deaths when administered intravenously for five days; assay type: functional
In short: (§3)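 Athymic mice, four per group, dosed iv once daily for five consecutive days, up to a maximum of 200 mg/kg/day. Compound given as the lactate salt in 10% DMSO in 5% dextrose/water (final DMSO 10%). MTD taken as the highest dose that caused no deaths.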

Mus musculus [4] = assay: Compound was tested in vivo for efficacy in athymic mice bearing HCT116 subcutaneous tumor xenografts at a dose of 30 mg/kg and change in the body weight of the mouse was evaluated; assay type: functional; in short: as §2
Mus musculus [5] = assay: Ratio of the change in tumor volume of treated animals to the change in tumor volume of control animals at a dose of 30 mg/kg; assay type: functional; in short: as §1
Mus musculus [6] = assay: Compound was tested for maximum tolerated dose (MTD) that resulted in no deaths when administered intravenously for five days; assay type: functional; in short: as §3
Mus musculus [7] = assay: Compound was tested for efficacy in athymic mice bearing HCT116 subcutaneous tumor xenografts at a dose of 10 mg/kg and change in the body weight of the mouse was evaluated; assay type: functional; in short: as §2
Mus musculus [8] = assay: Ratio of the change in tumor volume of treated animals to the change in tumor volume of control animals at a dose of 10 mg/kg; assay type: functional; in short: as §1
Mus musculus [9] = assay: Ratio of the change in tumor volume of treated animals to the change in tumor volume of control animals at a dose of 25 mg/kg; assay type: functional; in short: as §1
Mus musculus [10] = assay: Ratio of number of deaths of mice to the number of mice tested was determined at a dose of 50 mg/kg; dead/total = 0 / 8; assay type: functional
In short: (§4)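 Female outbred athymic nu/nu mice, eight per group, carrying subcutaneous right-axillary HCT116 (≈10⁶ cells) or A549 (≈10⁷ cells) xenografts, started treatment at ≈100 mm³ tumour volume. Drug given as lactate salt in 10% DMSO/D5W, iv qd 5×/week for 15 doses. Body weights and tumours recorded weekly; deaths counted per group as dead/total.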

Mus musculus [11] = assay: Ratio of the change in tumor volume of treated animals to the change in tumor volume of control animals at a dose of 100 mg/kg; assay type: functional; settings: 100 mg/kg; in short: as §1
Mus musculus [12] = assay: Compound was tested in vivo for efficacy in athymic mice bearing HCT116 subcutaneous tumor xenografts at a dose of 100 mg/kg and change in the body weight of the mouse was evaluated; assay type: functional; settings: route intravenous, 100 mg/kg; in short: as §2
Mus musculus [13] = assay: Compound was tested in vivo for efficacy in athymic mice bearing HCT116 subcutaneous tumor xenografts at a dose of 10 mg/kg and change in the body weight of the mouse was evaluated; assay type: functional; settings: route intravenous; in short: as §2
Mus musculus [14] = assay: Compound was tested in vivo for efficacy in athymic mice bearing HCT116 subcutaneous tumor xenografts at a dose of 25 mg/kg and change in the body weight of the mouse was evaluated; assay type: functional
Mus musculus [15] = assay: Ratio of number of deaths of mice to the number of mice tested was determined at a dose of 100 mg/kg; dead/total = 0 / 8; assay type: functional; in short: as §4
Mus musculus [16] = assay: Ratio of number of deaths of mice to the number of mice tested was determined at a dose of 10 mg/kg; dead/total = 0 / 8; assay type: functional; in short: as §4

Row | SMILES | IC50 (HCT-116) [nM] | IC50 (NCI-H1299) [nM] | IC50 (Histone deacetylase) [nM] | other results
1 | O=C(/C=C/c1ccc(CN(CCOC(=O)NCc2ccoc2)CCc2c[nH]c3ccccc23)cc1)NO | 15 | 180 | 370 | 
2 | O=C(/C=C/c1ccc(CN(CCc2c[nH]c3ccccc23)C(CO)CO)cc1)NO | 160 | 2500 | 52 | 
3 | O=C(/C=C/c1ccc(CNCCOc2ccccc2)cc1)NO | 160 | 1530 | 69 | 
4 | Cc1nc2ccccc2n1CCNCc1ccc(/C=C/C(=O)NO)cc1 | 200 | 2750 | 38 | 
5 | O=C(/C=C/c1ccc(CNCCc2coc3ccccc23)cc1)NO | 30 | 180 | 16 | T/C (Mus musculus [1]): 49%; Body weight change (Mus musculus [2]): 0.5%; MTD (Mus musculus [3]): 50 mg/kg
6 | O=C(/C=C/c1ccc(CNCCc2cnc3ccccc3c2)cc1)NO | 40 | 500 | 67 | Body weight change (Mus musculus [4]): -5.4%; MTD (Mus musculus [3]): 30 mg/kg; T/C (Mus musculus [5]): 77%
7 | CC(Cc1c[nH]c2ccccc12)NCc1ccc(/C=C/C(=O)NO)cc1 (stereo not drawn) | 20 | 410 | 24 | 
8 | COc1ccccc1NCCNCc1ccc(/C=C/C(=O)NO)cc1 | 170 | 2160 | 111 | 
9 | O=C(/C=C/c1ccc(CNCc2cc3ccccc3[nH]2)cc1)NO | 50 | 940 | 51 | 
10 | O=C(/C=C/c1ccc(CNCCn2c3ccccc3c3ccccc32)cc1)NO | 10 | 100 | 66 | MTD (Mus musculus [6]): 10 mg/kg; Body weight change (Mus musculus [7]): -3.7%; T/C (Mus musculus [8]): 85%
11 | O=C(/C=C/c1ccc(CN2CCc3c([nH]c4ccccc34)C2)cc1)NO | 430 | 2900 | 118 | 
12 | O=C(/C=C/c1ccc(CN(CCc2c[nH]c3ccccc23)Cc2ccccc2)cc1)NO | 120 | 2060 | 85 | 
13 | O=C(/C=C/c1ccc(CN(CCc2c[nH]c3ccccc23)C2CCCCC2)cc1)NO | 17 | 40 | 20 | 
14 | CC(NCCc1c[nH]c2ccccc12)c1ccc(/C=C/C(=O)NO)cc1 (stereo not drawn) | 15 | 480 | 23 | 
15 | Nc1ccccc1NC(=O)c1ccc(CNC(=O)OCc2ccccc2)cc1 | 670 | 6820 | > 10000 | 
16 | O=C(/C=C/c1ccc(CN(CCO)CCc2cnc3ccccc3c2)cc1)NO | 40 | 530 | 24 | T/C (Mus musculus [1]): 78%; Body weight change (Mus musculus [2]): 3.1%; MTD (Mus musculus [3]): 50 mg/kg
17 | COc1ccc2[nH]cc(CCNCc3ccc(/C=C/C(=O)NO)cc3)c2c1 | 30 | 580 | 14 | T/C (Mus musculus [1]): 24%; T/C (Mus musculus [9]): 38%; Ratio (Mus musculus [10]): 0; Body weight change (Mus musculus [2]): -8.1%; MTD (Mus musculus [3]): 100 mg/kg; T/C (Mus musculus [11]): 9% and 22%; Body weight change (Mus musculus [12]): 7.4% and 12%; Body weight change (Mus musculus [13]): -4.6%; Body weight change (Mus musculus [14]): -5.5%; Ratio (Mus musculus [15]): 0; T/C (Mus musculus [8]): 64%; Ratio (Mus musculus [16]): 0
18 | O=C(/C=C/c1ccc(CN(CCCc2ccccc2)Cc2ccccn2)cc1)NO | 740 | 2740 | 278 | 
